# Results reported in ChEMBL document CHEMBL3994667, “Small Molecule Lysyl Oxidase-like 2 (LOXL2) Inhibitors: The Identification of an Inhibitor Selective for LOXL2 over LOX” (ACS Med Chem Lett, 2017).
# How the values were obtained:
# Lysyl oxidase homolog 2 [1] = target: T1, Lysyl oxidase homolog 2 (Mus musculus, UniProt P58022); experiment: Inhibition of full length recombinant mouse LOXL2 expressed in CHO cells assessed as reduction in H2O2 production using DAP as substrate preincubated for 2 hrs followed by substrate addition measured every 2 minutes for 50 minutes in presence of BSA by Amplex red dye based fluorescence assay; format: cell-based
# T1 sequence (P58022 whole entry): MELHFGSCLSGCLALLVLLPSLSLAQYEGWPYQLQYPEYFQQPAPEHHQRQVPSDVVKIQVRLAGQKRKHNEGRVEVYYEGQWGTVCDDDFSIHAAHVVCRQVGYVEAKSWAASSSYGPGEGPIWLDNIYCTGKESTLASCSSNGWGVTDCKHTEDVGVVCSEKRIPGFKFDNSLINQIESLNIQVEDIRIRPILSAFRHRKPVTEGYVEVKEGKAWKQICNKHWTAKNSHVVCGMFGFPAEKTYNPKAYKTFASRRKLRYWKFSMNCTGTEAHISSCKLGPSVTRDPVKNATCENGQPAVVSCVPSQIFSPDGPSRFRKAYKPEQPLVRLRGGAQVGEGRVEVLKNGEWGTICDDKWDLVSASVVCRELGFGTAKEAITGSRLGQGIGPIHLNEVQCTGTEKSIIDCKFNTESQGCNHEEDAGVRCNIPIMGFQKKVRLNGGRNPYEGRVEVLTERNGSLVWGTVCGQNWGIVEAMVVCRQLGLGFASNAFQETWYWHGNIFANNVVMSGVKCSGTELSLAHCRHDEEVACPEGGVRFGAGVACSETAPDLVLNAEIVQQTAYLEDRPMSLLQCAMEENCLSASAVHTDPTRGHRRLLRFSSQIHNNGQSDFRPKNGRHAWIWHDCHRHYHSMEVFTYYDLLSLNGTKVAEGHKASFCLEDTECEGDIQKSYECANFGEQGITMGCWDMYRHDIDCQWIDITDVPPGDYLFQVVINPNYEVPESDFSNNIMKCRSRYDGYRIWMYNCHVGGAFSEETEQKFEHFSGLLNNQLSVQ
# Summary of the method: (§1)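 Rodent LOXL2 is tested under the same conditions as the BSA-supplemented assay: conditioned media plus BSA, with DAP as substrate and Amplex Red detection of H2O2. Species are mouse and rat. IC50 is the geometric mean x/÷ geometric standard deviation from 3 determinations.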
# Lysyl oxidase homolog 2 [2] = target: T2, Lysyl oxidase homolog 2 (Rattus norvegicus, UniProt B5DF27); experiment: Inhibition of full length recombinant rat LOXL2 expressed in CHO cells assessed as reduction in H2O2 production using DAP as substrate preincubated for 2 hrs followed by substrate addition measured every 2 minutes for 50 minutes in presence of BSA by Amplex red dye based fluorescence assay; summary of the method: as §1
# T2 sequence (B5DF27 whole entry): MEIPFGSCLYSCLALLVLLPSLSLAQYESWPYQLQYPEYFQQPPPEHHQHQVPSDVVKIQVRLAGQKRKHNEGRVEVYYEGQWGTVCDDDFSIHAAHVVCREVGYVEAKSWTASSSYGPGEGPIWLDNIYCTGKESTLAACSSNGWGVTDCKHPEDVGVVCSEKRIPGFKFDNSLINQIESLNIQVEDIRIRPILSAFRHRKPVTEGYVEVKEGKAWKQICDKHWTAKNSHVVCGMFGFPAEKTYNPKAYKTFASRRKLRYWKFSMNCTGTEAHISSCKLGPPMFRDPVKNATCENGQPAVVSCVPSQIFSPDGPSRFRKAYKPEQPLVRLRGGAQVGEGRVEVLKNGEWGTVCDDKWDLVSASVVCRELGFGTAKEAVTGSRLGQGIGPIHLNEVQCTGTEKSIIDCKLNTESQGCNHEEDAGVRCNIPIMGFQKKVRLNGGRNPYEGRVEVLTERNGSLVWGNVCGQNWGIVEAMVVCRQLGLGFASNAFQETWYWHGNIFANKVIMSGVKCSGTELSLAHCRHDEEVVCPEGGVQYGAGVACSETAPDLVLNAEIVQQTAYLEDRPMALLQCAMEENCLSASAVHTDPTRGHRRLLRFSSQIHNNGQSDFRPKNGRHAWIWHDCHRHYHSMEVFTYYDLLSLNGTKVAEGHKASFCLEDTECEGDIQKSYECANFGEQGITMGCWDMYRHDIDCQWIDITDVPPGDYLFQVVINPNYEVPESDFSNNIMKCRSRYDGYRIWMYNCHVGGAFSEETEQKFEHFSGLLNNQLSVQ
# Cytochrome P450 3A4 = Cytochrome P450 3A4 (Homo sapiens, UniProt P08684); experiment: Inhibition of CYP3A4 (unknown origin); format: ADME
# Chain of Cytochrome P450 3A4 (P08684 whole entry): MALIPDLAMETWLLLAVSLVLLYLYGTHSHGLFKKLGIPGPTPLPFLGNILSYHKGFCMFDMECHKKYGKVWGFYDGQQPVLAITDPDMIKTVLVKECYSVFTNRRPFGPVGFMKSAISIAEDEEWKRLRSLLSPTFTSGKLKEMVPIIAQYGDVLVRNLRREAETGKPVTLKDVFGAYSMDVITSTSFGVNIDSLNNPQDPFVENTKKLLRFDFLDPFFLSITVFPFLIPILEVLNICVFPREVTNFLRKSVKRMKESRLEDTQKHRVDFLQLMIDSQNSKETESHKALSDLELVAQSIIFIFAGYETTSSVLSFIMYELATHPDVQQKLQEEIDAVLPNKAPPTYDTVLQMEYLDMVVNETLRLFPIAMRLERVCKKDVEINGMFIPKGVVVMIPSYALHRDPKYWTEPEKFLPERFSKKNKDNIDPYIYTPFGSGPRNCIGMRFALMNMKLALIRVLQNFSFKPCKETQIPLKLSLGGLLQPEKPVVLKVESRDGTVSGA
# Cytochrome P450 2C9 = Cytochrome P450 2C9 (Homo sapiens, UniProt P11712); experiment: Inhibition of CYP2C9 (unknown origin); format: ADME
# Chain of Cytochrome P450 2C9 (P11712 whole entry): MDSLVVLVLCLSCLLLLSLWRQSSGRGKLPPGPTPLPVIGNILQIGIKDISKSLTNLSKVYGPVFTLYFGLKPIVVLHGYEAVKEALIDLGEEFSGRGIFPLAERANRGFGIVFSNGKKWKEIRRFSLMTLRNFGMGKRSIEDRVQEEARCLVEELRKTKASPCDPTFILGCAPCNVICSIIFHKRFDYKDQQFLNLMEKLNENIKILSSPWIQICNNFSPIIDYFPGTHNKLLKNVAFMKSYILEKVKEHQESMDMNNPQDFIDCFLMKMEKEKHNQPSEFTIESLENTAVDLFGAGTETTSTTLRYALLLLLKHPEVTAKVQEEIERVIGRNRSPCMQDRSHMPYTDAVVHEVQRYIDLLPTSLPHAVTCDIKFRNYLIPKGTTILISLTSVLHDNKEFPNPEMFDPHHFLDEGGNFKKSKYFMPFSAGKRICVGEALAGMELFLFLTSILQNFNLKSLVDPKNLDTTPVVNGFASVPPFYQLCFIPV
# Cytochrome P450 2D6 = Cytochrome P450 2D6 (Homo sapiens, UniProt P10635); experiment: Inhibition of CYP2D6 (unknown origin); format: ADME
# Chain of Cytochrome P450 2D6 (P10635 whole entry): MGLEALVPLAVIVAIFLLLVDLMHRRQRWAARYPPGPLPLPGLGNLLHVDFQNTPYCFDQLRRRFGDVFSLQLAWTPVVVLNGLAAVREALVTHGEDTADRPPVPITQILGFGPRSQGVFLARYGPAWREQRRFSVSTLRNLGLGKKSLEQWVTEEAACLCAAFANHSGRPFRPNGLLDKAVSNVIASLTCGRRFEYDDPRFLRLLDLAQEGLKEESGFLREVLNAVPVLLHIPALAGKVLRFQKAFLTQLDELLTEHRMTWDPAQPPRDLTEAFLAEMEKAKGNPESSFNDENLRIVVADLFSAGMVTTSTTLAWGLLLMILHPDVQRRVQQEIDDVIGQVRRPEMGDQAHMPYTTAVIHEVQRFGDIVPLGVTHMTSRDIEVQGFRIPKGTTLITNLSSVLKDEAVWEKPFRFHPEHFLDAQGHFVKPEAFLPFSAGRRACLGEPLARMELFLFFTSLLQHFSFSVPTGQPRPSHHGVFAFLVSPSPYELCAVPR
smiles,measurement,setting,value
NCc1ccnc(Cl)c1,IC50,Lysyl oxidase homolog 2 [1],227 nM
same,IC50,Lysyl oxidase homolog 2 [2],136 nM
same,IC50,Cytochrome P450 3A4,> 30000 nM
same,IC50,Cytochrome P450 2C9,> 30000 nM
same,IC50,Cytochrome P450 2D6,> 30000 nM
